One data set has as its system H9c2. Description: Cytotoxicity against rat H9c2 cells assessed as reduction in cell viability. In kind it is cell-based.
A short description of data set [1]: Selectivity index, ratio of IC50 for rat H9c2 cells to IC50 for antitrypanosomal activity against Trypanosoma cruzi Tulahuen trypomastigotes beta-galactosidase infected in rat H9c2 cells. In kind it is toxicity, cell-based. Particulars: read-out: Ratio IC50.
The subject of data set [2] is Trypanosoma cruzi. Description: Antitrypanosomal activity against Trypanosoma cruzi Tulahuen trypomastigotes beta-galactosidase infected in rat H9c2 cells measured after 72 hrs by DRAQ5 DNA dye based confocal microscopic analysis. The class given is functional, organism-based. Conditions: H9c2, 72 h.
For data set [3], the system named is Trypanosoma cruzi. Description: Antitrypanosomal activity against Trypanosoma cruzi Tulahuen C4 trypomastigotes harboring beta-galactosidase infected in mouse 3T3 cells after 90 mins by luminescence based assay. Particulars: Tulahuen C4, NIH3T3, 1.5 h. In kind it is functional, organism-based.
The nature of data set [4]: Intrinsic clearance in human liver microsomes at 0.5 uM in presence of NADPH measured up to 45 mins by UPLC/MS/MS analysis. The class given is ADME, Microsome. Conditions: 0.75 h. Put shortly: (§1)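 Compound at 0.5 μM was incubated with male CD1 mouse or human liver microsomes (0.5 mg/mL in 50 mM potassium phosphate, pH 7.4). The reaction was started with excess NADPH. Samples were taken at 0 and serial times up to 45 min, quenched in acetonitrile with internal standard and analysed by UPLC/MS/MS. Clint (mL/min/g tissue) was derived from t1/2 of parent remaining. Midazolam was the positive control.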
For orientation: Liver microsomes are a subcellular fraction often used to study metabolism.

A short description of data set [5]: Intrinsic clearance in CD-1 mouse liver microsomes at 0.5 uM in presence of NADPH measured up to 45 mins by UPLC/MS/MS analysis. In kind it is ADME, Microsome. Conditions: 0.75 h. Put shortly:
as §1

Data set [6] is described as follows: Drug level in C57BL/6 mouse treated with 50 mg/kg, po N-(5-Fluoro-6-(trifluoromethyl)benzothiazol-2-yl)cyclopropanecarboxamide administered as suspension via gavage assessed as compound formation after 15 mins to 24 hrs by LC-MS/Ms analysis. The class given is ADME, organism-based. Particulars: in vivo. Put shortly: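 Female C57BL/6 mice (n=3) were gavaged with 50 mg/kg parent compound as a 1% methylcellulose suspension. Whole blood was sampled at 15, 30, 45 min and 1, 2, 4, 8 and 24 h, diluted 1/2 with water and frozen.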

Bounds are passed on as bounds.

In the case of `O=C(Nc1nc2ccc(Cl)cc2s1)C1CCOC1` (centres undefined), the 50% inhibitory concentration (IC50) (in general, the concentration needed to halve the response being measured) in the data set with H9c2 is over 50 µM; in the data set with Trypanosoma cruzi [2], 4.4 µM. In addition, in data set [1], the selectivity ratio was over 11.

The compound `CC(=O)N(CCCN(C)C)c1nc2ccc(C)cc2s1` had an IC50 in the data set with Trypanosoma cruzi [3] of 0.236 µM.

With `CC(C)(C)C(=O)Nc1nc2ccc(Cl)cc2s1`, the concentration for half-maximal inhibition (IC50) in the data set with H9c2 is over 50 µM; in the data set with Trypanosoma cruzi [2], 0.95 µM. Moreover, in data set [1], the selectivity ratio was over 52.

`O=S(=O)(Nc1nc2ccc(C(F)(F)F)cc2s1)C1CC1`: the figures for the IC50 in the data set with H9c2 and with Trypanosoma cruzi [2] were 6.6 µM and over 50 µM, respectively. The selectivity ratio in data set [1] is under 0.13.

Regarding `CCN(C(=O)C1CC1)c1nc2ccc(Cl)cc2s1`, the IC50 in the data set on H9c2 and in the data set with Trypanosoma cruzi [2] was over 50 µM each time. Further, the selectivity ratio in data set [1] was found to be 1.

In the case of `CC(C)(C)c1ccc2nc(NC(=O)C3CC3)sc2c1`, the IC50 in the data set with H9c2 is 32 µM; in the data set on Trypanosoma cruzi [2], 7.85 µM. Further, the selectivity ratio in data set [1] amounted to 4.

Turning to `O=C(C1CC1)N(CCO)c1nc2ccc(Cl)cc2s1`, the half-maximal inhibitory concentration (IC50) with H9c2 and in the data set on Trypanosoma cruzi [2] was over 50 µM in each case. In addition, the selectivity ratio in data set [1] amounted to 1.

`N#Cc1cc2nc(NC(=O)C3CC3)sc2cc1C(F)(F)F`: the values for the IC50 in the data set on H9c2 and in the data set on Trypanosoma cruzi [2] were 15.5 µM and over 50 µM, respectively.

For `Cc1ccc2nc(NC(=O)C3CC3)sc2c1`, the IC50 with H9c2 was over 50 µM; with Trypanosoma cruzi [2], 4.52 µM. The selectivity ratio in data set [1] was over 11.

As for `Clc1ccc2nc(NCC3CC3)sc2c1`, the figures for the IC50 in the data set with H9c2 and in the data set on Trypanosoma cruzi [2] were over 50 µM and 27 µM, respectively. Further, the selectivity ratio in data set [1] is over 2.

Take `CC(C)(F)C(=O)Nc1nc2cc(F)c(C(F)(F)F)cc2s1`: the IC50 with H9c2 was over 50 µM; in the data set on Trypanosoma cruzi [2], 1 µM. Moreover, the selectivity ratio in data set [1] is over 50.

For `O=C(CCO)Nc1nc2ccc(Cl)cc2s1`, the IC50 is over 50 µM in the data set on H9c2 and 14 µM in the data set on Trypanosoma cruzi [2]. Moreover, in data set [1], the selectivity ratio was over 3.

In the case of `O=C(Nc1nc2ccc(Cl)cc2s1)C1CC1`, the IC50 in the data set with H9c2 is over 50 µM; with Trypanosoma cruzi [2] it was 0.63 µM; with Trypanosoma cruzi [3], 0.119 µM. Also, the CLH in data set [4] amounted to 9.57 mL/min/g; in data set [5], 2.51 mL/min/g. In data set [1], the selectivity ratio is over 80.

`CN(C(=O)C1CC1)c1nc2ccc(Cl)cc2s1`: the IC50 in the data set with H9c2 is over 50 µM; with Trypanosoma cruzi [2], 25 µM. Moreover, the selectivity ratio in data set [1] was over 2.

Turning to `O=C(Nc1nc2cccc(Cl)c2s1)C1CC1`, the results for the IC50 with H9c2 and in the data set on Trypanosoma cruzi [2] were over 50 µM and 24 µM, respectively. In data set [1], the selectivity ratio was over 2.

`O=C(Nc1nc2ccc(Cl)cc2s1)C1CCC1`: the IC50 with H9c2 is over 50 µM; in the data set on Trypanosoma cruzi [2], 1.32 µM. Also, the selectivity ratio in data set [1] is over 38.

As to `COc1cc2nc(NC(=O)C3CC3)sc2cc1C(F)(F)F`, the IC50 in the data set with H9c2 is over 50 µM; in the data set on Trypanosoma cruzi [2], 20 µM. The selectivity ratio in data set [1] is over 2.5.

Take `Cc1cc2nc(NC(=O)C3CC3)sc2cc1C(F)(F)F`: the IC50 in the data set with H9c2 amounted to 36 µM; in the data set with Trypanosoma cruzi [2] it was 26 µM. Also, in data set [1], the selectivity ratio was 1.

Take `CCc1ccc2nc(NC(=O)C3CC3)sc2c1`: the IC50 was over 50 µM with H9c2 and 0.14 µM in the data set with Trypanosoma cruzi [2]. Also, the results for the CLH in data set [4] and in data set [5] were 10.4 mL/min/g and 125 mL/min/g, respectively. The selectivity ratio in data set [1] is over 357.

Consider `N#Cc1cc2sc(NC(=O)C3CC3)nc2cc1F`, for which the IC50 in the data set with H9c2 is over 50 µM; with Trypanosoma cruzi [2], 2.3 µM. In addition, the selectivity ratio in data set [1] is over 22.

On to `CC(C)C(=O)Nc1nc2cc(F)c(C(F)(F)F)cc2s1`, for which the values for the IC50 in the data set with H9c2 and in the data set with Trypanosoma cruzi [2] were over 50 µM and 0.25 µM, respectively. Besides, the selectivity ratio in data set [1] was over 200.

Turning to `CCS(=O)(=O)c1cc2sc(NC(=O)C3CC3)nc2cc1F`, the IC50 in the data set on H9c2 is over 50 µM; with Trypanosoma cruzi [2], 42 µM. In data set [1], the selectivity ratio is over 1.

Regarding `CCCC(=O)Nc1nc2ccc(Cl)cc2s1`, the IC50 with H9c2 is over 50 µM; with Trypanosoma cruzi [2] it was 4.73 µM. Also, the selectivity ratio in data set [1] is over 11.

`CN(C)CCCN(C(=O)c1nc2ccccc2s1)c1nc2ccc(F)cc2s1`: the concentration for half-maximal inhibition (IC50) in the data set with Trypanosoma cruzi [3] was 0.1 µM.

Regarding `O=C(Nc1nc2ccc(F)cc2s1)C1CC1`, the results for the IC50 in the data set with H9c2 and with Trypanosoma cruzi [2] were over 50 µM and 4.22 µM, respectively. In data set [1], the selectivity ratio is over 12.

Consider `O=C(Nc1nc2ccc(OC(F)(F)F)cc2s1)C1CC1`, for which the IC50 amounted to 5 µM with H9c2 and 0.19 µM in the data set with Trypanosoma cruzi [2]. For the same compound, the selectivity ratio in data set [1] came out at 28.

Turning to `O=C(Nc1nc2ccc(C(F)(F)F)cc2s1)C1CC1`, the figures for the IC50 in the data set on H9c2 and in the data set with Trypanosoma cruzi [2] were over 50 µM and 0.1 µM, respectively. Also, the CLH in data set [4] was determined as 0.94 mL/min/g; in data set [5], 2.71 mL/min/g. Moreover, in data set [1], the selectivity ratio is over 500.

As for `O=C(Nc1nc2ccc([N+](=O)[O-])cc2s1)C1CC1`, the IC50 in the data set with H9c2 is over 50 µM; with Trypanosoma cruzi [2], 0.04 µM. Besides, the figures for the CLH in data set [4] and in data set [5] were 1.57 mL/min/g and 3.06 mL/min/g, respectively. Further, in data set [1], the selectivity ratio was over 1200.

For the compound `CC(C)(F)C(=O)Nc1nc2ccc(C(F)(F)F)cc2s1`, the IC50 is over 50 µM in the data set on H9c2 and 0.13 µM in the data set with Trypanosoma cruzi [2]. In addition, the selectivity ratio in data set [1] is over 384.

For the compound `O=C(Nc1nc2ccc(Cl)cc2s1)C1COC1`, the results for the IC50 with H9c2 and with Trypanosoma cruzi [2] were over 50 µM and 4.4 µM, respectively. In data set [1], the selectivity ratio is over 11.

Turning to `O=C(Nc1nc2c(Cl)cccc2s1)C1CC1`, the 50% inhibitory concentration (IC50) in the data set on H9c2 and in the data set on Trypanosoma cruzi [2] was over 50 µM each time.

In the case of `O=C(Nc1nc2cc(Cl)ccc2s1)C1CC1`, the figures for the IC50 in the data set on H9c2 and with Trypanosoma cruzi [2] were over 50 µM and 0.32 µM, respectively. For the same compound, the selectivity ratio in data set [1] was over 158.

Regarding `O=C(CC1CC1)Nc1nc2ccc(Cl)cc2s1`, the figures for the IC50 in the data set on H9c2 and in the data set with Trypanosoma cruzi [2] were over 50 µM and 5.4 µM, respectively. Also, the selectivity ratio in data set [1] is over 9.

Take `CCCCN(C(=O)C1CC1)c1nc2ccc(Cl)cc2s1`: the IC50 in the data set on H9c2 and in the data set on Trypanosoma cruzi [2] was over 50 µM each time. For the same compound, in data set [1], the selectivity ratio was 1.

For the compound `CNS(=O)(=O)c1cc2sc(NC(=O)C3CC3)nc2cc1F`, the IC50 with H9c2 was over 50 µM; in the data set on Trypanosoma cruzi [2] it was 26 µM. Besides, the selectivity ratio in data set [1] was over 2.

Turning to `FC(F)(F)c1ccc2nc(N/N=C/C3CC3)sc2c1`, the IC50 was determined as 13 µM in the data set with H9c2 and 2.4 µM in the data set on Trypanosoma cruzi [2]. In addition, in data set [1], the selectivity ratio is 5.

Regarding `CC(C)C(=O)Nc1nc2ccc(Cl)cc2s1`, the values for the IC50 with H9c2 and with Trypanosoma cruzi [2] were over 50 µM and 0.41 µM, respectively. Besides, the selectivity ratio in data set [1] was over 123.

For `CCOc1ccc2nc(NC(=O)C3CC3)sc2c1`, the IC50 in the data set on H9c2 is over 50 µM; with Trypanosoma cruzi [2] it was 2.5 µM. In addition, the selectivity ratio in data set [1] is over 20.

For `O=C(Nc1nc2cc(C(F)(F)F)c(F)cc2s1)C1CC1`, the values for the IC50 in the data set with H9c2 and in the data set with Trypanosoma cruzi [2] were 46 µM and 35 µM, respectively. Further, in data set [1], the selectivity ratio is 1.

For the compound `CC(C)c1ccc2nc(NC(=O)C3CC3)sc2c1`, the half-maximal inhibitory concentration (IC50) is over 50 µM with H9c2 and 1.19 µM with Trypanosoma cruzi [2]. Besides, the selectivity ratio in data set [1] was over 50.

For `Nc1nc2cc(F)c(C(F)(F)F)cc2s1`, the Drug metabolism result in data set [6] is recorded as “Metabolite_Detected”.
